Converted amounts (≈) assume the structure as drawn.
How the values were obtained:
[1] = Cytotoxicity against human Hep2 cells assessed as cell survival at 0.05 ug/ml after 24 hrs by trypan blue exclusion test (reference value: 87 to 94%); format: cell-based, HEp-2; conditions: read-out: Survival
Candida tropicalis = test: Antifungal activity against Candida tropicalis clinical isolate after 24 hrs by sabouraud dextrose broth based microdilution method; format: functional
Method in brief: (§1)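 Clinical isolates identified by conventional methods and subcultured for purity. Broth microdilution per NCCLS in Sabouraud dextrose broth; compounds dissolved in DMSO and serially diluted; inoculum 10^3/mL. Controls: fungi without compound, medium only. Incubated 24 h at 37 °C. MIC is the lowest concentration with complete growth inhibition by unaided eye. Values are geometric means over isolates per species.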

[2] = Cytotoxicity against human Hep2 cells assessed as cell survival at 0.5 ug/ml after 24 hrs by trypan blue exclusion test (reference value: 87 to 94%); format: cell-based, HEp-2; conditions: read-out: Survival
Pichia kudriavzevii = test: Antifungal activity against Candida krusei clinical isolate after 24 hrs by sabouraud dextrose broth based microdilution method; format: functional; method in brief: as §1
Staphylococcus warneri = test: Antibacterial activity against Staphylococcus warneri after 18 to 22 hrs by broth microdilution method; format: functional
Method in brief: (§2)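 Broth microdilution per NCCLS in Mueller-Hinton II broth; isolates subcultured for purity. Compounds dissolved in DMSO, serial dilutions 256 to 0.5 µg/mL; inoculum 10^5/mL. Controls: organism without compound, medium only. Incubation 18 to 22 h at 35 °C. MIC is the lowest concentration giving complete growth inhibition, read by unaided eye.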

[3] = Cytotoxicity against human Hep2 cells assessed as cell survival at 100 ug/ml after 24 hrs by trypan blue exclusion test (reference value: 87 to 94%); format: cell-based, HEp-2; conditions: read-out: Survival
[4] = Cytotoxicity against human Hep2 cells assessed as cell survival at 5 ug/ml after 24 hrs by trypan blue exclusion test (reference value: 87 to 94%); format: cell-based, HEp-2; conditions: read-out: Survival
Proteus mirabilis = test: Antibacterial activity against Proteus mirabilis after 18 to 22 hrs by broth microdilution method; format: functional; method in brief: as §2
[5] = system: Staphylococcus haemolyticus; test: Antibacterial activity against Staphylococcus haemolyticus after 18 to 22 hrs by broth microdilution method; format: functional; method in brief: as §2
Candida parapsilosis = test: Antifungal activity against Candida parapsilosis clinical isolate after 24 hrs by sabouraud dextrose broth based microdilution method; format: functional; conditions: Lodderomyces parapsilosis; method in brief: as §1
Enterobacter sp. = test: Antibacterial activity against Enterobacter sp. after 18 to 22 hrs by broth microdilution method; format: functional; method in brief: as §2
Staphylococcus aureus = test: Antibacterial activity against Staphylococcus aureus after 18 to 22 hrs by broth microdilution method; format: functional; method in brief: as §2
[6] = Cytotoxicity against human Hep2 cells assessed as cell survival after 24 hrs by trypan blue exclusion method; format: cell-based, HEp-2
Method in brief: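 Hep2 cells grown in DMEM with 10% FBS and 1% streptomycin-penicillin at 37 °C, 5% CO2, used at 60-70% confluency. Seeded at 1 x 10^5/mL and exposed 24 h to five concentrations (0.05-100 µg/mL), DMSO ≤0.5%. Controls: medium alone, DMSO, 1 mM nitroprusside. Cells scraped, recovered 30 min, stained 1:1 with 0.4% Trypan blue, counted by two operators. Means of ≥3 independent experiments.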

Candida albicans = test: Antifungal activity against Candida albicans clinical isolate after 24 hrs by sabouraud dextrose broth based microdilution method; format: functional; method in brief: as §1
[Candida] sake = Antifungal activity against Candida sake clinical isolate after 24 hrs by sabouraud dextrose broth based microdilution method; format: functional; conditions: Fermentozyma sake; method in brief: as §1
Escherichia coli = test: Antibacterial activity against Escherichia coli at after 18 to 22 hrs by broth microdilution method; format: functional; method in brief: as §2
Klebsiella oxytoca = test: Antibacterial activity against Klebsiella oxytoca after 18 to 22 hrs by broth microdilution method; format: functional; method in brief: as §2
Nakaseomyces glabratus = test: Antifungal activity against Candida glabrata clinical isolate after 24 hrs by sabouraud dextrose broth based microdilution method; format: functional; method in brief: as §1
Enterococcus faecalis = test: Antibacterial activity against […] faecalis after 18 to 22 hrs by broth microdilution method; format: functional; method in brief: as §2
[7] = Cytotoxicity against human Hep2 cells assessed as cell survival at 50 ug/ml after 24 hrs by trypan blue exclusion test (reference value: 87 to 94%); format: cell-based, HEp-2; conditions: read-out: Survival
[8] = Selectivity index, ratio of CC50 for human Hep2 cells to MIC for Candida glabrata; parameters: species or system HEp-2
Method in brief: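 Ratio of CC50 from the 24 h Trypan blue assay on Hep2 cells to the MIC against C. glabrata from the 24 h, 37 °C Sabouraud broth microdilution.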

Row | Structure (SMILES) | viability at 24 h, 0.05 ug/ml [1] [%] | MIC (Candida tropicalis) [µg/mL] | viability at 24 h, 0.5 ug/ml [2] [%] | MIC (Pichia kudriavzevii) [µg/mL] | MIC (Staphylococcus warneri) [µg/mL] | viability at 24 h, 100 ug/ml [3] [%] | viability at 24 h, 5 ug/ml [4] [%] | MIC (Proteus mirabilis) [µg/mL] | MIC [5] [µg/mL] | MIC (Candida parapsilosis) [µg/mL] | MIC (Enterobacter sp.) [µg/mL] | MIC (Staphylococcus aureus) [µg/mL] | CC50 at 24 h [6] [µg/mL] | MIC (Candida albicans) [µg/mL] | MIC ([Candida] sake) [µg/mL] | MIC (Escherichia coli) [µg/mL] | MIC (Klebsiella oxytoca) [µg/mL] | MIC (Nakaseomyces glabratus) [µg/mL] | MIC (Enterococcus faecalis) [µg/mL] | viability at 24 h, 50 ug/ml [7] [%] | further results
1 | CC(C)=N/N=C1\SCC(=O)N1CN1C(=O)c2ccccc2C1=O | 86 | 1 (≈ 3.03 µM) | 73 | 2 (≈ 6.05 µM) | > 256 | 0 | 61 | > 256 | > 256 | 2 (≈ 6.05 µM) | > 256 | > 256 | 22 (≈ 66.6 µM) | 4 (≈ 12.1 µM) | 2 (≈ 6.05 µM) | > 256 | > 256 | 1 (≈ 3.03 µM) | > 256 | 0 | 
2 | CCCCC/C(C)=N/N=C1\SCC(=O)N1Cc1ccc([N+](=O)[O-])cc1 | 95.4 | 64 (≈ 177 µM) | 93.5 | 2 (≈ 5.52 µM) | > 256 | 0 | 87 | > 256 | > 256 | 2 (≈ 5.52 µM) | > 256 | > 256 | 35 (≈ 96.6 µM) | 4 (≈ 11 µM) | 2 (≈ 5.52 µM) | > 256 | > 256 | 1 (≈ 2.76 µM) | > 256 | 0 | 
3 | C/C(CC(C)C)=N\N=C1/SCC(=O)N1Cc1ccc([N+](=O)[O-])cc1 | 93 | 32 (≈ 91.8 µM) | 92.5 | 2 (≈ 5.74 µM) | > 256 | 0 | 82 | > 256 | > 256 | 2 (≈ 5.74 µM) | > 256 | > 256 | 32 (≈ 91.8 µM) | 1 (≈ 2.87 µM) | 4 (≈ 11.5 µM) | > 256 | > 256 | 1 (≈ 2.87 µM) | > 256 | 0 | 
4 | O=C1CS/C(=N\N=C2CCCC2)N1Cc1ccc([N+](=O)[O-])cc1 | 95 | 1 (≈ 3.01 µM) | 88 | 8 (≈ 24.1 µM) | > 256 | 0 | 51 | > 256 | > 256 | 16 (≈ 48.1 µM) | > 256 | > 256 | 28 (≈ 84.2 µM) | 2 (≈ 6.02 µM) | 16 (≈ 48.1 µM) | > 256 | > 256 | 16 (≈ 48.1 µM) | > 256 | 0 | 
5 | C/C(CC(C)C)=N\N=C1/SCC(=O)N1Cc1cccc2ccccc12 | 93.2 | 64 (≈ 181 µM) | 91 | 2 (≈ 5.66 µM) | > 256 | 46 | 87.5 | > 256 | > 256 | 2 (≈ 5.66 µM) | > 256 | > 256 | 95 (≈ 269 µM) | 4 (≈ 11.3 µM) | 4 (≈ 11.3 µM) | > 256 | > 256 | 1 (≈ 2.83 µM) | > 256 | 73.6 | Selectivity Index [8]: 95
6 | O=C1CS/C(=N\N=C\c2ccco2)N1Cc1cccc2ccccc12 |  | 8 (≈ 22.9 µM) |  | 16 (≈ 45.8 µM) | > 256 |  |  | > 256 | > 256 | 16 (≈ 45.8 µM) | > 256 | > 256 |  | 16 (≈ 45.8 µM) | 2 (≈ 5.72 µM) | > 256 | > 256 | 8 (≈ 22.9 µM) | > 256 |  | 
7 | C/C(=N\N=C1/SCC(=O)N1Cc1ccc([N+](=O)[O-])cc1)c1cccs1 |  | 4 (≈ 10.7 µM) |  | 2 (≈ 5.34 µM) | > 256 |  |  | > 256 | > 256 | 2 (≈ 5.34 µM) | > 256 | > 256 |  | 8 (≈ 21.4 µM) | 8 (≈ 21.4 µM) | > 256 | > 256 | 2 (≈ 5.34 µM) | > 256 |  | 
8 | O=C1CS/C(=N\N=C\c2cccc3ccccc23)N1Cc1cccc2ccccc12 |  | 32 (≈ 78.1 µM) |  | 8 (≈ 19.5 µM) | > 256 |  |  | > 256 | > 256 | 8 (≈ 19.5 µM) | > 256 | > 256 |  | 256 (≈ 625 µM) | 8 (≈ 19.5 µM) | > 256 | > 256 | 64 (≈ 156 µM) | > 256 |  | 
9 | C/C(=N\N=C1/SCC(=O)N1Cc1cccc2ccccc12)C1CCCCC1 |  | 256 (≈ 675 µM) |  | 2 (≈ 5.27 µM) | > 256 |  |  | > 256 | > 256 | 16 (≈ 42.2 µM) | > 256 | > 256 |  | 8 (≈ 21.1 µM) | 16 (≈ 42.2 µM) | > 256 | > 256 | 8 (≈ 21.1 µM) | > 256 |  | 
10 | O=C1CS/C(=N\N=C2CCCCCC2)N1Cc1ccc([N+](=O)[O-])cc1 |  | 16 (≈ 44.4 µM) |  | 4 (≈ 11.1 µM) | > 256 |  |  | > 256 | > 256 | 8 (≈ 22.2 µM) | > 256 | > 256 |  | 128 (≈ 355 µM) | 4 (≈ 11.1 µM) | > 256 | > 256 | 32 (≈ 88.8 µM) | > 256 |  | 
